Experimental findings from PubChem BioAssay AID463191 (Sanford-Burnham Center for Chemical Genomics, 2010) are described below.

Active and inactive are the calls of the source.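 How the source made its calls: active means compounds whose mean IC50 across repeat dose response tests falls below a set limit; inactive means the rest.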

For this assay, the system named is AML12 mouse hepatocytes, BODIPY lipid droplet imaging. Kind of assay: potency against lipid droplet buildup in liver cells – imaging, AML12 mouse hepatocytes, high-content, dose response (AID 463191). To be noted: cells loaded with 100 µM oleic acid. Summed up: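 System – AML12 mouse hepatocyte cell line, lipid droplet imaging · Reagent – oleic acid at 100 µM final for lipid loading · Compound dosing – 7 doses, 0.5–32 µM, 0.32% DMSO · Schedule – cells grown about 20 h at 37 °C, then overnight compound exposure · Read-out – IC50 from per-cell lipid droplet intensity · Replication – duplicate points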

As to `CCOc1ccc(CCNC(=O)CCc2nnc3ccc(N4CCCCC4)nn23)cc1OCC`, the IC50 was 0.582 µM.
As to `Cc1cccc(C(C(=O)NC2CCCC2)N(C(=O)c2csnn2)C2CCCC2)c1` (configuration not stated), the IC50 was 23.9 µM (inactive).
Turning to `COc1ccccc1NS(=O)(=O)c1ccc(N/N=C/c2c(C)nn(-c3ccccc3)c2N2CCCC2)c([N+](=O)[O-])c1`, the IC50 was below 0.5 µM.
With `COc1ccc(NC(=O)CSc2nc3ccccc3nc2N2CCCCC2)cc1`, the IC50 is 1.18 µM.
Take `CCC(C(=O)NCCc1ccccc1OC)n1nc(C)c2c(C)n(-c3ccccc3)nc2c1=O` (configuration not stated): the IC50 is 3.26 µM.
For `CCCOc1ccc(C(=O)OCC(=O)NCCc2ccc(OCC)c(OCC)c2)cc1OC`, the IC50 was 0.593 µM.
Consider `Cc1ccc(CNC(=O)c2ccc(N3CCC4(CC3)CC(c3ccccc3)=NO4)c(NC(=O)c3ccc(Br)cc3)c2)cc1`, for which the IC50 was below 0.5 µM.
With `COc1ccc(OC)c(NC(=O)Cc2coc3ccc4ccccc4c23)c1` the figure was 11.4 µM (inactive); with `CCc1ccc(NC(=O)CSc2nnc(C)c(=O)n2N)cc1`, 1.48 µM; with `CCOc1ccccc1NC(=O)CCC(=O)Nc1ccccc1OCC`, 4.18 µM.
`O=C(NCc1ccccc1)C(c1ccccc1F)N(C(=O)c1csnn1)C1CCCC1` (configuration not stated): the IC50 was 3.49 µM.
With `CCCc1nc2ccccc2c(C(=O)OC(C)C(=O)NCc2ccc3c(c2)OCO3)c1CC` (configuration not stated), the IC50 was 1.97 µM.
`CCCCCn1c(N)c(-c2nc3ccccc3s2)c2c([N+](=O)[O-])nn(CC)c(=O)c21`: the IC50 was 7.46 µM (inactive).
Take `CCCN1C(=O)/C(=C\C=C2\N(CC)c3ccccc3C2(C)C)SC1=S`: the IC50 is below 0.5 µM.
With `COCc1ccc(C(=O)NC2CCCc3c2cnn3-c2ccc(C)c(C)c2)o1` (configuration not stated), the IC50 is 2.44 µM.
Take `COc1ccc(CCNC(=O)CCOc2cc(C)ccc2C)cc1OC`: the IC50 is 4.55 µM.
Turning to `COC(=O)/C(=C/c1ccc2c(c1)c1ccccc1n2C)NC(=O)c1ccccc1`, the IC50 is 4.24 µM.
For the compound `COc1ccc(NC(=O)CSc2nc3ccccc3nc2N2CCCC2)cc1Cl`, the IC50 was 2.85 µM.
For the compound `O=C(CSCC(=O)N1CCCc2ccccc21)Nc1nc(-c2ccccc2)cs1`, the IC50 was 4.24 µM.
On to `CCOc1ccc(CCNC(=O)COC(=O)c2cccnc2OCC)cc1OCC`, for which the IC50 was 2.29 µM.
As to `CCOC(=O)c1cc(CC)sc1NC(=O)C1CC(=O)NN1Cc1ccccc1` (configuration not stated), the IC50 was 0.573 µM.
On to `CCOc1ccc(CCNC(=O)COc2cc(=O)n(C)c3ccccc23)cc1OCC`, for which the IC50 was 3.95 µM.
In the case of `O=C1C(NS(=O)(=O)c2ccccc2)=C(N2CCN(c3ccc(F)cc3)CC2)C(=O)c2ccccc21`, the IC50 is 1.78 µM.
With `CCCCNC(=O)c1ccc2c(c1)N(C)C(=O)c1ccccc1S2`, the IC50 is 6.88 µM (inactive).
With `COc1ccc(CN(C)C(=O)CNC(=O)Cc2cccc3ccccc23)c(OC)c1OC` the figure was 4.55 µM; with `O=C(Cc1cccc2ccccc12)Nc1nc(-c2cccc([N+](=O)[O-])c2)cs1`, 4.3 µM; with `CCOc1ccc(CCNC(=O)COC(=O)c2c(C)nn(-c3ccccc3)c2C)cc1OCC`, below 0.5 µM.
Regarding `COc1cc(NC(=O)c2ccco2)c(OC)cc1NC(=O)CCC(=O)Nc1cc(C)cc(C)c1`, the IC50 was below 0.5 µM.
With `CCOc1ccc(CN(C)C(=O)CNC(=O)c2ccc3ccccc3c2)cc1OC` the figure was 0.809 µM.
Consider `CCOc1ccc(CCNC(=O)CCc2nc(-c3ccc(OC)cc3)no2)cc1OCC`, for which the IC50 was 0.782 µM.
The value for `COc1ccc(C(C(=O)NC(C)(C)C)N(Cc2ccccc2)C(=O)CCC(=O)Nc2cc(C)on2)cc1` (configuration not stated) was 8.98 µM (inactive); that for `O=C(Nc1nc(-c2ccc(-c3ccccc3)cc2)cs1)C1CCCO1` (configuration not stated) was 2.23 µM; that for `CCOc1ccccc1NC(=O)N1CCCC1C(=O)Nc1ccc(-n2cnnn2)c(C)c1` (configuration not stated) was 1.42 µM.
Turning to `CCCCOc1ccc(/C=C/C(=O)OCC(=O)c2c(N)n(C)c(=O)n(C)c2=O)cc1OCC`, the IC50 is 28.8 µM (inactive).
The value for `O=C(NCc1ccc2c(c1)OCO2)c1cc(-c2ccccc2)c(N2CCOCC2)s1` was 0.715 µM; that for `COc1ccc(CCNC(=O)c2ccc(CNc3nc(=S)[nH]c4ccccc34)cc2)cc1OC` was 1.28 µM.
As for `CCOc1ccc(CCNC(=O)Nc2ccccc2C)cc1OCC`, the IC50 was 2.03 µM.
Regarding `CCOc1ccc(CCNC(=O)Cn2c(-c3nonc3N)nc3ccccc32)cc1OCC`, the IC50 was 0.58 µM.
The value for `C=CCOc1ccc(-c2nc3c(c(=O)[nH]c(=O)n3Cc3ccccc3)n2CCCOC)cc1` was 2.98 µM; that for `CCOc1ccc(CCNC(=O)Nc2ccccc2)cc1OCC` was 0.583 µM.
Consider `COc1ccc(C(=O)NC2CCCc3c2cnn3-c2cccc(C)c2C)o1` (configuration not stated), for which the IC50 was 2.56 µM.
For `CC(=O)Nc1ccc(-c2csc(NC(=O)Cc3cccc(F)c3)n2)cc1`, the IC50 is 1.8 µM.
As for `CCOc1ccc2nc(-c3ccccc3)nc(SCC(=O)Nc3ncc(C)s3)c2c1`, the IC50 was below 0.5 µM.
With `COc1ccc(-c2csc(NNC3=NCCCCC3)n2)cc1` the figure was 1.42 µM; with `CCCCn1c(=O)[nH]c(=O)c2c1nc(-c1ccc(-c3ccccc3)cc1)n2C`, 9.97 µM (inactive); with `CCOc1ccc(CCNC(=O)CCc2nnc3ccc(N4CCCC4)nn23)cc1OCC`, 1.81 µM.
For the compound `CCOc1ccc(CCNC(=O)CCC(=O)N2CCSc3ccccc32)cc1OCC`, the IC50 was below 0.5 µM.
Regarding `CC(C)OC(=O)/C(=C/c1ccc2c(c1)c1ccccc1n2C)NC(=O)c1ccccc1`, the IC50 is 1.8 µM.
Turning to `CCOc1ccc(CCNC(=O)Cn2ncn3nc(-c4ccc(OC)cc4)cc3c2=O)cc1OCC`, the concentration for half-maximal inhibition (IC50) is below 0.5 µM.
On to `Cc1ccc(-n2nc3c(=O)n(CC(=O)NC4CCCCC4)nc(C)c3c2C)cc1`, for which the IC50 was 4.73 µM.
Turning to `Cc1cccc(NC(=O)[C@H](C)NC(=O)[C@@H]2Cc3ccccc3CN2C(=O)OC(C)(C)C)c1`, the IC50 was 1.63 µM.
Take `CC1CCN(C2=C(NS(=O)(=O)c3ccc(Br)cc3)C(=O)c3ccccc3C2=O)CC1`: the IC50 is 0.703 µM.
With `COc1ccc(CCNC(=O)Cc2cccc(C(F)(F)F)c2)cc1OC` the figure was 9.06 µM (inactive); with `CCOc1ccc(CCNC(=O)C2CC(=O)N(Cc3ccc(OC)cc3)C2)cc1OCC` (configuration not stated), 3.81 µM; with `CCOc1ccc(C(=O)OCC(=O)Nc2nc(OC)cc(OC)n2)cc1OCC`, 1.12 µM.
The value for `CCOc1ncccc1C(=O)OC(C)C(=O)Nc1ccc(CC)cc1` (configuration not stated) was 2.64 µM.
With `COc1ccc(C2(c3ccc(OC)cc3)NC(=O)N(CC(=O)Nc3ccc(OC)c(OC)c3)C2=O)cc1`, the IC50 was 6.86 µM (inactive).
Regarding `COc1ccc(OC)c(CCNC(=O)C(C)n2nc(C)c3c(C)n(-c4ccc(C)cc4)nc3c2=O)c1` (configuration not stated), the IC50 is 1.59 µM.
`COc1ccc(CCNC(=O)c2cc(-c3ccccc3)c(N3CCOCC3)s2)c(OC)c1OC`: the IC50 was below 0.5 µM.
Regarding `CCOc1ccc(CCNC(=O)CN2CCN(Cc3ccc(F)cc3)C2=O)cc1OCC`, the IC50 was 1.83 µM.
For the compound `CCOc1ccc(CN(C)C(=O)CNC(=O)Cc2cccc3ccccc23)cc1`, the IC50 is 0.566 µM.
Regarding `CCOc1ccc(C(=O)CCC(=O)NCC(=O)OCc2ccccc2)cc1OCC`, the IC50 is 8 µM (inactive).

For orientation: IC50 means the midpoint of a concentration-inhibition curve.
